Results pooled from the literature.
Compare with care: the assays were run in different laboratories.
Read-out: cell growth or viability

SMILES	cell line	test	conditions	quantity	value
CC(C)(C)c1cnc(CSc2cnc(NC(=O)C3CCN(CCCCCCCCSc4cccc5c4CN(C4CCC(=O)NC4=O)C5=O)CC3)s2)o1 (stereo not drawn)	HH	CCK-8	10 nM	viability	99.7%
Nc1ncnc2c1c(/C=C/C(=O)N1CCC(c3ccccc3)CC1)nn2CC1CCCC1	OE33	resazurin	5 days	EC50	> 30000 nM
CC(C)(C)c1cnc(CSc2cnc(NC(=O)C3CCN(CCCCCCCCSc4cccc5c4C(=O)N(C4CCC(=O)NC4=O)C5=O)CC3)s2)o1 (stereo not drawn)	HH	CCK-8	10 nM	viability	98.2%
O=C(Nc1ccc(Oc2nnc(-c3ccc(Cl)cc3)c3ccccc23)cc1)c1ccccc1	HepG2	MTT	0.156 µM	cell death	45.6%
CC(C)(C)c1cnc(CSc2cnc(NC(=O)C3CCN(CCCCSc4cccc5c4C(=O)N(C4CCC(=O)NC4=O)C5=O)CC3)s2)o1 (stereo not drawn)	HH	CCK-8	0.1 µM	viability	97.9%
Nc1ncnc2c1c(/C=C/C(=O)O)nn2CC1CCCC1	OE33	resazurin	5 days	EC50	> 30000 nM
CC(=NNC(=O)c1cccnc1)c1ccc(Nc2nnc(-c3ccc(Cl)cc3)c3ccccc23)cc1	HepG2	MTT	5 µM	cell death	96.8%
CC(C)(C)c1cnc(CSc2cnc(NC(=O)C3CCN(C(=O)COCCOCCSc4cccc5c4C(=O)N(C4CCC(=O)NC4=O)C5=O)CC3)s2)o1 (stereo not drawn)	HH	CCK-8	50 nM	viability	97.9%
CNc1ncc2c(/C=C/C(=O)N3CCC(CCO)CC3)nn(CC3CCCC3)c2n1	OE33	resazurin	5 days	EC50	> 30000 nM
S=C(Nc1ccccc1)Nc1ccc(Oc2nnc(-c3ccc(Cl)cc3)c3ccccc23)cc1	HepG2	MTT	10 µM	cell death	97.2%
C=CC(=O)NC1CCN(c2ncc3ncnc(Nc4ccc(Oc5ccc6c(c5)ncn6C)c(C)c4)c3n2)CC1	NCI-H292	–	–	EC50	82.6 nM
CNc1ncc2c(/C=C/C(=O)N3CCC(OC)CC3)nn(Cc3ccc(C(F)(F)F)cc3)c2n1	OE33	resazurin	5 days	EC50	1320 nM
CC(=NNC(=O)c1ccccc1)c1ccc(Nc2nnc(-c3ccc(Cl)cc3)c3ccccc23)cc1	HepG2	MTT	2.5 µM	cell death	95.8%
CNc1ncc2c(/C=C/C(=O)N3CCC(OC)CC3)nn(Cc3ccc(C)cc3)c2n1	OE33	resazurin	5 days	EC50	2490 nM
CC(C)(C)c1cnc(CSc2cnc(NC(=O)C3CCN(C(=O)CCCSc4cccc5c4C(=O)N(C4CCC(=O)NC4=O)C5=O)CC3)s2)o1 (stereo not drawn)	HH	CCK-8	1 nM	viability	98.1%
